Data taken from paper PMC3362663 (Bioorganic & medicinal chemistry letters, 2012).

Tests used:
Epac2 [1] = target: T1, Epac2 (Mus musculus, UniProt Q9EQZ6); assay: 8-NBD-cAMP competition binding to Epac2, dose-dependent titration
T1 sequence (Q9EQZ6 1-993 isoform Q9EQZ6-3): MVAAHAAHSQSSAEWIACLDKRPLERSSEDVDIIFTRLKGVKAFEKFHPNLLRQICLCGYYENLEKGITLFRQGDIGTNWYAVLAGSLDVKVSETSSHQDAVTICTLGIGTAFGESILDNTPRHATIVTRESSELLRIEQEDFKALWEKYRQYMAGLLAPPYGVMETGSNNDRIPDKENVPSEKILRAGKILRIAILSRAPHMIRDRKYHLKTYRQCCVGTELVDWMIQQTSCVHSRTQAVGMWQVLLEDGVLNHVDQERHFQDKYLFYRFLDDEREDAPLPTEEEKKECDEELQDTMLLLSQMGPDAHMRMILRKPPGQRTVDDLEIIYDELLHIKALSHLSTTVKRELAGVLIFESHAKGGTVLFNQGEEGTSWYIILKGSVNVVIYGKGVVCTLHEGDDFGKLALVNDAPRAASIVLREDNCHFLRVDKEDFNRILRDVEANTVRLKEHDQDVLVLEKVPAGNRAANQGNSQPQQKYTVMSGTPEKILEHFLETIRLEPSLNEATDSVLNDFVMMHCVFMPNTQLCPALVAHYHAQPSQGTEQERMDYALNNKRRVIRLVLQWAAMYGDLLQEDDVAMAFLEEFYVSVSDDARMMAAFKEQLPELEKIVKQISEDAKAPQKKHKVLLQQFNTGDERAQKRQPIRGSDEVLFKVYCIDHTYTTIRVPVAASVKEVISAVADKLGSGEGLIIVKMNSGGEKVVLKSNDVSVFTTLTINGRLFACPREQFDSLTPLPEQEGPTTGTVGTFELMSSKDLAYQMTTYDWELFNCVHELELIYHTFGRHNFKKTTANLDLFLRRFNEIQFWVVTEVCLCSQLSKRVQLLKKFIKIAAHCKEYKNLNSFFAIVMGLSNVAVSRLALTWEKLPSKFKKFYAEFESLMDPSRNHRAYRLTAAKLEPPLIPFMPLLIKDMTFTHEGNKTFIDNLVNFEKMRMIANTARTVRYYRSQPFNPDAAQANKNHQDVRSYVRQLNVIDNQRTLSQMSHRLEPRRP

Epac1 = target: T2, Epac1 (Homo sapiens, UniProt O95398); assay: cAMP-mediated Epac1 GEF activity; format: biochemical; settings: for Inhibition of Epac1 GEF (Rap1-GDP exchange) activity: 25 μM compound in the presence of equal concentration (25 μM) of cAMP
T2 sequence (O95398 1-923): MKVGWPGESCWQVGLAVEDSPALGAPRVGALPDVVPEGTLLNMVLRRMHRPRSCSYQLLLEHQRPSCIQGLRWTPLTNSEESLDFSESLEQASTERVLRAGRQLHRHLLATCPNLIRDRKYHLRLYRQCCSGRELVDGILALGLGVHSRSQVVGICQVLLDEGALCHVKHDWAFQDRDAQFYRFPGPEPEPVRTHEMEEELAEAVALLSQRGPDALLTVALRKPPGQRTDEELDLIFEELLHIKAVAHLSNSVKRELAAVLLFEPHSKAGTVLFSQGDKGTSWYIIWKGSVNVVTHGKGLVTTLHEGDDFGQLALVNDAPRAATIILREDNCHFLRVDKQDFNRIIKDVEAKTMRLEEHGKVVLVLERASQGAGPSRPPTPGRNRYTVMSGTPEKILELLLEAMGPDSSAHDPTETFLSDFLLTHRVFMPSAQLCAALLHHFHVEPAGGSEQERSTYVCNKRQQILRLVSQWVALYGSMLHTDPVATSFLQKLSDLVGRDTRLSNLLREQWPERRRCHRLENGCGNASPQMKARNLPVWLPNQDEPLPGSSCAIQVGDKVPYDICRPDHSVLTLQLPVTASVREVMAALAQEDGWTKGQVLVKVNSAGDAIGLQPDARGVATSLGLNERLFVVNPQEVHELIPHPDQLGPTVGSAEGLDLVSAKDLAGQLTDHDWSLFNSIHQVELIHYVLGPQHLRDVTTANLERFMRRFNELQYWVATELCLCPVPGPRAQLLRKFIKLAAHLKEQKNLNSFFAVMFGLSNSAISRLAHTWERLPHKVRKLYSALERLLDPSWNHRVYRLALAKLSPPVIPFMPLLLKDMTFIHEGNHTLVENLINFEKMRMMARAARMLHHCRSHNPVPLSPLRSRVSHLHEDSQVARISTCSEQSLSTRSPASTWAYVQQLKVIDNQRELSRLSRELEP

Epac2 [2] = target: T1, Epac2; assay: cAMP-mediated Epac2 GEF activity, purified recombinant full-length protein; format: biochemical; settings: for Inhibition of Epac2 GEF activity: 25 μM compound in the presence of equal concentration (25 μM) of cAMP
type I PKA holoenzyme = assay: Counter-screen: type I PKA holoenzyme activity; format: biochemical; settings: 25 μM compound, 100 μM cAMP
type II PKA holoenzyme = assay: Counter-screen: type II PKA holoenzyme activity; format: biochemical; settings: 25 μM compound, 100 μM cAMP
HEK293/Epac1 cells = assay: Epac1-mediated Akt/PKB phosphorylation; format: cell-based; settings: 10 μM, 5 min pretreatment before 10 μM 007-AM
How it was run: (§1)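 HEK293 cells ectopically expressing Epac1 or Epac2 were pretreated, or not, with 10 μM test compound and then stimulated with 10 μM 007-AM. Cell lysates were analysed by Western blot with anti-phospho-Ser473 and anti-phospho-Thr308 PKB antibodies.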

HEK293/Epac2 cells = assay: Epac2-mediated Akt/PKB phosphorylation; format: cell-based; settings: 10 μM, 5 min pretreatment before 10 μM 007-AM
How it was run: as §1

[3] = 25 μM in the presence of equal molar concentration of cAMP, unpublished data

SMILES: N#Cc1c(C2CCCCC2)nc(Nc2ccc(Cl)cc2)[nH]c1=O [8b]
- IC50 (Epac2 [1]): > 300 µM

SMILES: Cc1ccc(C)c(CSc2nc(C3CCCC3)c(C#N)c(=O)[nH]2)c1 [6h, 4-Cyclopentyl-2-(2,5-dimethyl-benzylsulfanyl)-6-oxo-1,6-dihydro-pyrimidine-5-carbonitrile]
- Inhibition of Epac1 GEF (Rap1-GDP exchange) activity (Epac1): inhibit Epac1-mediated Rap1-GDP exchange activity
- Inhibition of Epac2 GEF activity (Epac2 [2]): inhibit Epac2 GEF activity to basal levels
- Effect on cAMP-induced type I PKA holoenzyme activation (type I PKA holoenzyme): not to alter
- Effect on cAMP-induced type II PKA holoenzyme activation (type II PKA holoenzyme): not to alter
- Block of Epac1-mediated Akt phosphorylation (HEK293/Epac1 cells): completely blocked
- Block of Epac2-mediated Akt phosphorylation (HEK293/Epac2 cells): completely blocked

SMILES: Cc1ccc(C)c(CSc2nc(C3CCCCC3)c(C#N)c(=O)[nH]2)c1 [compound 1]
- Inhibition of Epac1 activity (Epac1; [3]): completely inhibiting
- Inhibition of Epac2 activity (Epac2 [2]; [3]): completely inhibiting

SMILES: Cc1ccc(C)c(CSc2nc(C3CC3)c(C#N)c(=O)[nH]2)c1 [6g, 4-Cyclopropyl-2-(2,5-dimethylbenzylsulfanyl)-6-oxo-1,6-dihydro-pyrimidine-5-carbonitrile]
- Inhibition of Epac1 GEF (Rap1-GDP exchange) activity (Epac1): more Epac2-specific
- Inhibition of Epac2 GEF activity (Epac2 [2]): inhibit Epac2 GEF activity to basal levels
- Effect on cAMP-induced type I PKA holoenzyme activation (type I PKA holoenzyme): not to alter
- Effect on cAMP-induced type II PKA holoenzyme activation (type II PKA holoenzyme): not to alter
- Block of Epac1-mediated Akt phosphorylation (HEK293/Epac1 cells): completely blocked
- Block of Epac2-mediated Akt phosphorylation (HEK293/Epac2 cells): completely blocked

SMILES: Cc1ccc(C)c(CSc2nc(C3CCNCC3)c(C#N)c(=O)[nH]2)c1 [6k]
- IC50 (Epac2 [1]): > 300 µM

SMILES: N#Cc1c(C2CCCCC2)nc(SCC(=O)O)[nH]c1=O [compound 10]
- IC50 (Epac2 [1]): > 300 µM

SMILES: N#Cc1c(C2CCCCC2)nc(SCC(=O)Nc2ccccc2)[nH]c1=O [11a]
- IC50 (Epac2 [1]): > 300 µM

SMILES: O=S(=O)(NCCNC/C=C/c1ccc(Br)cc1)c1cccc2cnccc12 [H89, reference compound]
- Effect on cAMP-induced type I PKA holoenzyme activation (type I PKA holoenzyme): blocked the type I or II PKA activities completely
- Effect on cAMP-induced type II PKA holoenzyme activation (type II PKA holoenzyme): blocked the type I or II PKA activities completely

SMILES: Cc1cc(C)c(NC(=O)CSc2nc(C3CCCCC3)c(C#N)c(=O)[nH]2)c(C)c1 [11b]
- IC50 (Epac2 [1]): > 300 µM

SMILES: N#Cc1c(C2CCCCC2)nc(S)[nH]c1=O [5a]
- IC50 (Epac2 [1]): > 300 µM
- Relative Potency (RA) (Epac2 [1]; RA = IC50, cAMP/IC50, compound): <0.16

SMILES: N#Cc1c(C2CCCCC2)nc(Nc2ccccc2)[nH]c1=O [8a]
- IC50 (Epac2 [1]): > 300 µM

SMILES: Cc1ccc(NC(=O)CSc2nc(C3CCCCC3)c(C#N)c(=O)[nH]2)cc1 [11c]
- IC50 (Epac2 [1]): > 300 µM
